The record followed here is ChEMBL document CHEMBL4265954, “Discovery of potent liver-selective stearoyl-CoA desaturase-1 (SCD1) inhibitors, thiazole-4-acetic acid derivatives, for the treatment of diabetes, hepatic steatosis, and obesity” (Eur J Med Chem, 2018).

Converted amounts (≈) assume the structure as drawn. The source made the active and inactive calls. No cut-off for these calls is given here.

For data set [1], the system named is Mus musculus. The data set is described as follows: Ex vivo inhibition of SCD1 in C57BL/6J mouse eyelid treated orally for 6 hrs followed by incubation with [14C]stearoyl-CoA substrate for 30 mins by TLC assay. The format is organism-based. As to conditions: po. The essentials:
(§1)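 Male 6-week-old C57BL/6J mice dosed orally as a suspension in 0.5% methylcellulose. Liver or eyelid was taken 6 or 24 h later and homogenized in 100 mM Tris-HCl pH 7.4 with 0.25 M sucrose. S9 was obtained at 10,000 × g, 4 °C. S9 was incubated with [14C]stearoyl-CoA, NADH, MgCl2 and cytochrome b5 at room temperature, 10 min for liver and 30 min for eyelid. Lipids were saponified and run on AgNO3 TLC to quantify stearate and oleate. Result is % of vehicle control.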

The test system of data set [2] is Mus musculus. The data set is described as follows: Ex vivo inhibition of SCD1 in C57BL/6J mouse eyelid assessed as residual activity at 1 mg/kg, po treated for 24 hrs followed by incubation with [14C]stearoyl-CoA substrate for 30 mins by TLC assay relative to control. The format is organism-based. In short, it runs like this: as §1
In data set [3] the test system is Mus musculus. In words: Ex vivo inhibition of SCD1 in C57BL/6J mouse eyelid assessed as residual activity at 100 mg/kg, po treated for 24 hrs followed by incubation with [14C]stearoyl-CoA substrate for 30 mins by TLC assay relative to control. The format is organism-based. In short, it runs like this:
as §1

In data set [4] the target is Acyl-CoA (8-3)-desaturase (Homo sapiens, UniProt O60427). The data set is described as follows: Inhibition of delta-5 fatty acid desaturase (unknown origin).
The subject of data set [5] is Mus musculus. In words: Ex vivo inhibition of SCD1 in C57BL/6J mouse eyelid assessed as residual activity at 1 mg/kg, po treated for 6 hrs followed by incubation with [14C]stearoyl-CoA substrate for 30 mins by TLC assay relative to control. The format is organism-based. In short, it runs like this:
as §1

The nature of data set [6]: Solubility of the compound in PBS at pH 7.2. The format is physicochemical.
In data set [7] the test system is Mus musculus. The data set is described as follows: Ex vivo inhibition of SCD1 in C57BL/6J mouse eyelid assessed as residual activity at 10 mg/kg, po treated for 6 hrs followed by incubation with [14C]stearoyl-CoA substrate for 30 mins by TLC assay relative to control. The format is organism-based. In short, it runs like this: as §1
Data set [8] in a line: Apparent permeability of the compound in human Caco2 cells. The format is ADME, cell-based. The following applies: Caco-2.
The test system of data set [9] is Mus musculus. In words: Antiobesity activity in high fat diet fed C57BL/6J mouse assessed as reduction in diet-induced body weight gain at 10 mg/kg, po administered as diet mixture for 43 days relative to control. The format is functional. In short, it runs like this: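 C57BL/6J mice, individually housed, fed HFD for one month, then given HFD admixed with drug (0.0040% for 3 mg/kg/day, 0.0133% for 10 mg/kg/day) for 43 days, from 10 to 16 weeks of age. Chow-fed normal group as control. Body weight measured every 3–4 days. Mean ± SD, n=5–8. Dunnett's test versus HFD control.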

The nature of data set [10]: AUC (0 to infinity) in C57BL/6J mouse at 10 mg/kg, po. The format is ADME, organism-based. More on the design: dose 10 mg/kg, time infinity, route oral. As to conditions: in vivo.
In data set [11] the test system is Mus musculus. In words: Ex vivo inhibition of SCD1 in C57BL/6J mouse liver assessed as residual activity at 0.1 mg/kg, po treated for 6 hrs followed by incubation with [14C]stearoyl-CoA substrate for 10 mins by TLC assay relative to control. The format is functional. In short, it runs like this:
as §1

In data set [12] the test system is Mus musculus. The data set is described as follows: Ex vivo inhibition of SCD1 in C57BL/6J mouse eyelid assessed as residual activity at 0.1 mg/kg, po treated for 24 hrs followed by incubation with [14C]stearoyl-CoA substrate for 30 mins by TLC assay relative to control. The format is organism-based. In short, it runs like this:
as §1

Data set [13] deals with Mus musculus. The data set is described as follows: Ex vivo inhibition of SCD1 in C57BL/6J mouse eyelid assessed as residual activity at 0.1 mg/kg, po treated for 6 hrs followed by incubation with [14C]stearoyl-CoA substrate for 30 mins by TLC assay relative to control. The format is organism-based. The essentials: as §1
For data set [14], the system named is Mus musculus. In words: Ex vivo inhibition of SCD1 in C57BL/6J mouse liver assessed as residual activity at 10 mg/kg, po treated for 6 hrs followed by incubation with [14C]stearoyl-CoA substrate for 10 mins by TLC assay relative to control. The format is functional. In short, it runs like this: as §1
In another data set the target is T1, Stearoyl-CoA desaturase (Homo sapiens, UniProt O00767).
T1 sequence (O00767 whole entry): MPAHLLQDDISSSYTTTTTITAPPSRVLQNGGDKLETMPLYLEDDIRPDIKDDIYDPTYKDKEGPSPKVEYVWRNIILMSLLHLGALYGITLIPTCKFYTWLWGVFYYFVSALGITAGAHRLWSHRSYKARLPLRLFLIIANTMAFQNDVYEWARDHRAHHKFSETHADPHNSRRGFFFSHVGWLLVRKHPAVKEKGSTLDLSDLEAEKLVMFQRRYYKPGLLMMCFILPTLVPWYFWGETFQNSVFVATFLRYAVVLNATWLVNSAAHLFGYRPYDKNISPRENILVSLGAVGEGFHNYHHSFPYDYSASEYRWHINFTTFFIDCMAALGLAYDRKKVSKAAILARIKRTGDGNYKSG
In words: Inhibition of recombinant human SCD1 expressed in baculovirus expression system assessed as reduction in [3H]H2O production using stearoyl [9,10-3H]CoA as substrate in presence of NADH incubated for 30 mins by scintillation counting method. The essentials:
(§2)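 Desaturation of [9,10-3H]stearoyl-CoA measured as released [3H]H2O. Water was separated from charcoal-adsorbed substrate by filtration and counted by scintillation. Remaining activity = (compound − background)/(control − background). DMSO wells served as control and pre-stopped wells as background. IC50 was interpolated from the two points bracketing 50%.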

Data set [15] deals with Mus musculus. In words: Ex vivo inhibition of SCD1 in C57BL/6J mouse liver assessed as residual activity at 10 mg/kg, po treated for 24 hrs followed by incubation with [14C]stearoyl-CoA substrate for 10 mins by TLC assay relative to control. The format is functional. In short, it runs like this: as §1
A short description of data set [16]: Oral bioavailability in C57BL/6J mouse at 10 mg/kg. The format is ADME, organism-based. The following applies: in vivo. In short, it runs like this: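 Two male C57BL/6J mice per route, 10 mg/kg po and 1 mg/kg iv. Plasma concentration–time profiles gave Cmax, tmax, terminal half-life and AUC0-inf. Bioavailability was derived from the po and iv data.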
Data set [17] deals with Mus musculus. The data set is described as follows: Ex vivo inhibition of SCD1 in C57BL/6J mouse eyelid assessed as residual activity at 10 mg/kg, po treated for 24 hrs followed by incubation with [14C]stearoyl-CoA substrate for 30 mins by TLC assay relative to control. The format is organism-based. In short, it runs like this:
as §1

In data set [18] the test system is Mus musculus. The data set is described as follows: Ex vivo inhibition of SCD1 in C57BL/6J mouse liver treated orally for 6 hrs followed by incubation with [14C]stearoyl-CoA substrate for 10 mins by TLC assay. The format is functional, organism-based. In short, it runs like this:
as §1

Data set [19] concerns Mus musculus. In words: Ex vivo inhibition of SCD1 in C57BL/6J mouse liver assessed as residual activity at 1 mg/kg, po treated for 6 hrs followed by incubation with [14C]stearoyl-CoA substrate for 10 mins by TLC assay relative to control. The format is functional. The essentials: as §1
The subject of data set [20] is Mus musculus. In words: Ex vivo inhibition of SCD1 in C57BL/6J mouse liver assessed as residual activity at 1 mg/kg, po treated for 24 hrs followed by incubation with [14C]stearoyl-CoA substrate for 10 mins by TLC assay relative to control. The format is functional. In short, it runs like this:
as §1

In data set [21] the test system is Mus musculus. The data set is described as follows: Ex vivo inhibition of SCD1 in C57BL/6J mouse liver assessed as residual activity at 0.1 mg/kg, po treated for 24 hrs followed by incubation with [14C]stearoyl-CoA substrate for 10 mins by TLC assay relative to control. The format is functional. In short, it runs like this: as §1
The target of another data set is T2, Acyl-CoA desaturase 1 (Mus musculus, UniProt P13516).
T2 sequence (P13516 whole entry): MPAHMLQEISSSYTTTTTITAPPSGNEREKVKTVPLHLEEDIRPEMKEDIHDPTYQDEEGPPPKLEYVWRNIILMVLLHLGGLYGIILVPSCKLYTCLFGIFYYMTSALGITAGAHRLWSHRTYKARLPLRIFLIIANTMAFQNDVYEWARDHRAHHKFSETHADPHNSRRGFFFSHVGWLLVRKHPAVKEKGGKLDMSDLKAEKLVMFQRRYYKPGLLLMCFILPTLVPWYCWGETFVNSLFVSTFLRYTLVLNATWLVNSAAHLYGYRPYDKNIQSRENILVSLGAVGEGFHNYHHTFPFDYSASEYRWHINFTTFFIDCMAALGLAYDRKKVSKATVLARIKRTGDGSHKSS
The data set is described as follows: Inhibition of mouse liver microsome SCD assessed as reduction in [3H]H2O production using stearoyl [9,10-3H]CoA as substrate in presence of NADH incubated for 30 mins by scintillation counting method. The format is microsomes. In short, it runs like this:
as §2
Background: Liver microsomes are a subcellular fraction often used to study metabolism.

The nature of data set [22]: Inhibition of acetyl-CoA acetyltransferase (unknown origin). More on the design: species or system Homo sapiens.

Chain of Acyl-CoA (8-3)-desaturase (O60427 whole entry): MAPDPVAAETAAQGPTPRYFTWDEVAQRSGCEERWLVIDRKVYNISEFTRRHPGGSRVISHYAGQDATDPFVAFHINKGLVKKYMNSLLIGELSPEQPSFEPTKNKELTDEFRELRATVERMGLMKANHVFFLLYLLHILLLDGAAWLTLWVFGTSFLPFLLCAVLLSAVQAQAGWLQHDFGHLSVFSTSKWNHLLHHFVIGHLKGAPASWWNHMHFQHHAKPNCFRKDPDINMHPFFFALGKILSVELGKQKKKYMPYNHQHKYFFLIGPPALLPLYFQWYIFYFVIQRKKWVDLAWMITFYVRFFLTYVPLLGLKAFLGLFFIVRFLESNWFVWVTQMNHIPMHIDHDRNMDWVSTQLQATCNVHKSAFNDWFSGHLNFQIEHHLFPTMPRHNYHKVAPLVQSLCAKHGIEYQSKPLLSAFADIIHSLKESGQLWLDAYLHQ

One may read the IC50 as the point on the concentration scale where inhibition reaches its midpoint. The solubility is how much of the substance goes into solution per volume. Higher therefore signals a readily soluble substance. Broadly, the Papp is a coefficient for how fast a substance crosses the barrier. For orientation: AUC(0-inf) means the area under the concentration-time curve extrapolated to infinity. Low values mean less exposure, high ones more exposure. One may read the bioavailability as the share of a dose that reaches the circulation, judged against a reference dose that is usually intravenous. High values mean good availability, low ones poor availability. As for `Cc1csc(NC(=O)c2ccc(CNc3ccccc3C)cc2)n1`, the “inhibition (INH)” value in the data set with Mus musculus [1] is reported as “Dose-dependent effect”. The Activity is listed as 82% in the data set with Mus musculus [2]; 4% with Mus musculus [3]; 41% with Mus musculus [5]; -2% in the data set with Mus musculus [7]; 58% in the data set on Mus musculus [11]; 100% with Mus musculus [12]. Also, the Activity is listed as 144% with Mus musculus [13]; 22% with Mus musculus [14]; 109% in the data set on Mus musculus [15]; 4% with Mus musculus [17]; 24% in the data set with Mus musculus [19]; 120% in the data set with Mus musculus [20]. For the same compound, the Activity in the data set on Mus musculus [21] is 105%. The half-inhibitory concentration (IC50) in data set [4] is more than 30000 nM; at Stearoyl-CoA desaturase, 6.4 nM; on Acyl-CoA desaturase 1, 3.8 nM. This compound yielded a solubility in data set [6] of 2.4 µM (≈ 0.81 µg/mL). For the same compound, the apparent permeability (Papp) in [8] turned out to be 12.7 ×10⁻⁶ cm/s. The outcome in the data set with Mus musculus [9] was Active. The compound also gave an AUC(0-inf) in data set [10] of 2.4 µM·h. The bioavailability in [16] is 15%. The inhibition entry with Mus musculus [18] is “Dose-dependent effect”.
In the case of `O=C(Nc1ccncc1)c1ccc(COc2ccccc2Cl)cc1`, the IC50 is more than 30000 nM in data set [4], more than 30000 nM in data set [22], 1400 nM at Stearoyl-CoA desaturase and 510 nM at Acyl-CoA desaturase 1.
